The source of these data is ChEMBL document CHEMBL1122284, “Aromatic retinoic acid analogues. 2. Synthesis and pharmacological activity” (1983).

Assay [1] deals with Cricetinae gen. sp. Nature of the assay: Total cultures(12) versus active (3) at 10e-9 M conc. in hamster tracheal organ culture assay (TOC). The class given is functional, Trachea. In a few lines: (§1)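 Tracheas from Syrian golden hamsters kept on a vitamin A deficient diet from birth to 30–32 days old. Cultured serum-free (CMRL 1066 with insulin, hydrocortisone, glutamine, antibiotics), one explant per dish, 50% O2/45% N2/5% CO2, 36 °C, rocked. 3 days without retinoid, then 7 days with retinoid, medium renewed three times. Histology on day 10. Active means keratin/keratohyaline granules absent. Usually duplicate, 6–7 tracheas per concentration.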

Assay [2] concerns Cricetinae gen. sp. Nature of the assay: Total cultures(14) versus active (4) at 10e-8 M conc. in hamster tracheal organ culture assay (TOC). Format: functional, Trachea. In a few lines: as §1
Assay [3] deals with Cricetinae gen. sp. Kind of assay: Total cultures(6) versus active (1) at 10e-10 M conc. in hamster tracheal organ culture assay (TOC). Format: functional, Trachea. In a few lines:
as §1

Assay [4] has as its system Cricetinae gen. sp. Kind of assay: ED50 of retinoid required to effect reversal of keratinization. The class given is functional. In a few lines: as §1
In assay [5] the test system is Cricetinae gen. sp. Nature of the assay: Relative potency with respect to retinoic acid in hamster tracheal organ culture assay (TOC). Format: functional, Cricetulus griseus, Trachea.
For assay [6], the target named is T1, Ornithine decarboxylase (Mus musculus) (UniProt P00860).
T1 sequence (whole entry): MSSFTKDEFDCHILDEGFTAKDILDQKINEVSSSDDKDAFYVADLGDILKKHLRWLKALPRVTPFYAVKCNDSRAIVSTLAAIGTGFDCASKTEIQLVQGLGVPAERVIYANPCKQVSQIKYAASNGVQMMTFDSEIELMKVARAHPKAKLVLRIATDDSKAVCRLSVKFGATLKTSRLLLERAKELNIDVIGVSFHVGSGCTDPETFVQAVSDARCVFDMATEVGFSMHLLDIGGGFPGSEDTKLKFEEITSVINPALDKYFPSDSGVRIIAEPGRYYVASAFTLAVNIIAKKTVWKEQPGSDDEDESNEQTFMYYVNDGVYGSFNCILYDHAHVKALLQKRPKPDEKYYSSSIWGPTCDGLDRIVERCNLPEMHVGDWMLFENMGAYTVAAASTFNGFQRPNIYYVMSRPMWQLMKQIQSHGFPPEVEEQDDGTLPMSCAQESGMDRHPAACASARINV
Nature of the assay: Percent inhibition of the induction of ornithine decarboxylase at 1.7 nmol in mouse dorsal epidermis (ODC assay). The class given is functional.

For assay [7], the target named is T1, Ornithine decarboxylase (Mus musculus). Nature of the assay: Percent inhibition of the induction of ornithine decarboxylase at 17 nmol dose in mouse dorsal epidermis (ODC assay). Format: functional.
Assay [8] relates to Cricetinae gen. sp. Kind of assay: Total cultures(12) versus active(13) at 10e-9 M conc. in hamster tracheal organ culture assay (TOC). The class given is functional, Trachea. In a few lines: as §1
Assay [9] deals with Cricetinae gen. sp. Nature of the assay: Total cultures(13) versus active(13) at 10e-8 M conc. in hamster tracheal organ culture assay (TOC). Format: functional, Trachea. In a few lines:
as §1

The subject of assay [10] is Cricetinae gen. sp. Kind of assay: Total cultures(5) versus active(13) at 10e-10 M conc. in hamster tracheal organ culture assay (TOC). Format: functional, Trachea. In a few lines: as §1
For assay [11], the system named is Cricetinae gen. sp. Kind of assay: Total cultures(15) versus active (14) at 10e-9 M conc. in hamster tracheal organ culture assay (TOC). Format: functional, Trachea. In a few lines: as §1
Assay [12] concerns Cricetinae gen. sp. Kind of assay: Total cultures(15) versus active (15) at 10e-8 M conc. in hamster tracheal organ culture assay (TOC). Format: functional, Trachea. In a few lines:
as §1

The subject of assay [13] is Cricetinae gen. sp. Kind of assay: Total cultures(15) versus active (7) at 10e-10 M conc. in hamster tracheal organ culture assay (TOC). Format: functional, Trachea. In a few lines: as §1
Assay [14] deals with Cricetinae gen. sp. Nature of the assay: Total cultures(6) versus active (1) at 10e-11 M conc. in hamster tracheal organ culture assay (TOC). The class given is functional, Trachea. In a few lines: as §1
Assay [15] has as its system Cricetinae gen. sp. Kind of assay: Total cultures(6) versus active (3) at 10e-10 M conc. in hamster tracheal organ culture assay (TOC). Format: functional, Trachea. In a few lines: as §1
Assay [16] has as its system Cricetinae gen. sp. Kind of assay: Total cultures(6) versus active (5) at 10e-9 M conc. in hamster tracheal organ culture assay (TOC). The class given is functional, Trachea. In a few lines:
as §1

The test system of assay [17] is Cricetinae gen. sp. Nature of the assay: Total cultures (14) versus active (4) at 10e-10 M conc. in hamster tracheal organ culture assay (TOC). The class given is functional, Trachea. In a few lines: as §1
Assay [18] deals with Cricetinae gen. sp. Kind of assay: Total cultures (14) versus active (8) at 10e-9 M conc. in hamster tracheal organ culture assay (TOC). Format: functional, Trachea. In a few lines: as §1
The subject of assay [19] is Cricetinae gen. sp. Nature of the assay: Total cultures(7) versus active (7) at 10e-8 M conc. in hamster tracheal organ culture assay (TOC). The class given is functional, Trachea. In a few lines: as §1
Assay [20] relates to Cricetinae gen. sp. Nature of the assay: Total cultures(10) versus active (12)at 10e-9 M conc. in hamster tracheal organ culture assay (TOC). Format: functional, Trachea. In a few lines:
as §1

Assay [21] concerns Cricetinae gen. sp. Nature of the assay: Total cultures(11) versus active(12)at 10e-8 M conc. in hamster tracheal organ culture assay (TOC). Format: functional, Trachea. In a few lines: as §1
The test system of assay [22] is Cricetinae gen. sp. Nature of the assay: Total cultures(6) versus active(13) at 10e-10 M conc. in hamster tracheal organ culture assay (TOC). Format: functional, Trachea. In a few lines: as §1

Bounds are passed on as bounds.

On to `CCOC(=O)c1ccc(/C=C(C)/C=C/C2=C(C)CCCC2(C)C)o1`, for which the Active/total cultures with Cricetinae gen. sp. [1] was 25%; with Cricetinae gen. sp. [2], 29%; in the assay on Cricetinae gen. sp. [3], 17%. Moreover, the ED50 in the assay on Cricetinae gen. sp. [4] turned out to be 0.02 nM. Further, the Relative activity with Cricetinae gen. sp. [5] is on record as <<0.1. Further, the inhibition of control in [6] and in assay [7] was 9% each time.
`CC1=C(/C=C/C(C)=C(\F)c2ccc(C(=O)O)cc2)C(C)(C)CCC1`: the Active/total cultures with Cricetinae gen. sp. [8] is 92%; in the assay on Cricetinae gen. sp. [9], 100%; with Cricetinae gen. sp. [10], 38%. For the same compound, the ED50 with Cricetinae gen. sp. [4] came out at 0.02 nM. Moreover, the Relative activity with Cricetinae gen. sp. [5] was 3. Moreover, the inhibition of control in [6] was 70%; in assay [7], 80%.
In the case of `CC1=C(/C=C/C(C)=C/c2ccc(C(=O)O)s2)C(C)(C)CCC1`, the Active/total cultures in the assay on Cricetinae gen. sp. [11] stood at 93%; in the assay on Cricetinae gen. sp. [12], 100%; in the assay with Cricetinae gen. sp. [13], 47%. Also, the ED50 with Cricetinae gen. sp. [4] is 0.02 nM. Further, the Relative activity in the assay with Cricetinae gen. sp. [5] is on record as 2. The figures for the inhibition of control in assay [6] and in assay [7] were 42% and 67%, respectively.
`COc1cc(C(=O)O)ccc1/C=C(C)/C=C/C1=C(C)CCCC1(C)C`: the Active/total cultures worked out at 17% in the assay on Cricetinae gen. sp. [14], 50% in the assay on Cricetinae gen. sp. [15] and 83% in the assay on Cricetinae gen. sp. [16]. Also, in the assay on Cricetinae gen. sp. [4], the ED50 is 0.01 nM. The Relative activity in the assay on Cricetinae gen. sp. [5] was 3. Further, the values for the inhibition of control in assay [6] and in [7] were 9% and 37%, respectively.
Turning to `CCOC(=O)c1ccc(/C=C(C)/C=C/C2=C(C)CCCC2(C)C)cn1`, the values for the Active/total cultures with Cricetinae gen. sp. [17], in the assay on Cricetinae gen. sp. [18] and with Cricetinae gen. sp. [19] were 29%, 57% and 100%, respectively. The ED50 in the assay with Cricetinae gen. sp. [4] is 0.008 nM. Further, the Relative activity with Cricetinae gen. sp. [5] stood at 0.4. In addition, the inhibition of control in [6] is 29%; in assay [7] it was 60%.
In the case of `CCOC(=O)c1ccc(/C(F)=C(C)/C=C/C2=C(C)CCCC2(C)C)cc1`, the Active/total cultures with Cricetinae gen. sp. [20] was 83%; in the assay on Cricetinae gen. sp. [21] it was 92%; in the assay with Cricetinae gen. sp. [22], 46%. The ED50 in the assay with Cricetinae gen. sp. [4] worked out at 0.02 nM. Further, in the assay with Cricetinae gen. sp. [5], the Relative activity was found to be 2. In addition, the inhibition of control came out at 56% in [6] and 82% in assay [7].
